Test results published in ChEMBL document CHEMBL1143294, “Synthesis and antifungal activity of 1,2,3-triazole containing fluconazole analogues” (Bioorg Med Chem Lett, 2009).
In brackets after ≈: the same amount, converted by molar mass.

How the values were obtained:
Sporothrix schenckii = assay: Antimicrobial activity against Sporothrix schenckii by broth microdilution method; assay type: functional, organism-based
Method in brief: (§1)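 Standard broth microdilution following NCCLS guidelines. MIC and IC50 values were determined.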

A-431 [1] = assay: Cytotoxicity against human A431 cells at 1 mg/ml
[2] = system: Trichophyton mentagrophytes; assay: Antimicrobial activity against Trichophyton mentagrophytes by broth microdilution method; assay type: functional, organism-based; method in brief: as §1
Candida parapsilosis = assay: Antimicrobial activity against Candida parapsilosis ATCC 22019 by broth microdilution method; assay type: functional, organism-based; settings: Lodderomyces parapsilosis; method in brief: as §1
Aspergillus fumigatus = assay: Antimicrobial activity against Aspergillus fumigatus by broth microdilution method; assay type: functional, organism-based; method in brief: as §1
Cryptococcus neoformans = assay: Antimicrobial activity against Cryptococcus neoformans by broth microdilution method; assay type: functional, organism-based; method in brief: as §1
[3] = Cytotoxicity against human Hep3B cells; settings: hep 3b2
Candida albicans [4] = assay: Antimicrobial activity against Candida albicans infected Swiss mouse assessed as reduction of kidney fungal load at 50 mg/kg, po administered once daily for 7 days measured after 9 days; assay type: functional; set-up: scale not given: the % may be the effect or the level left
Method in brief: (§2)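 Swiss mice received an intravenous Candida albicans challenge, with five mice per group. Test agent was given orally in PEG 200 once a day for 7 days. Mice were sacrificed on day 9, and kidney fungal burden was counted as CFU/g tissue. Results are expressed as % reduction in CFU relative to the untreated control group.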

Candida albicans [5] = assay: Antimicrobial activity against Candida albicans by broth microdilution method; assay type: functional, organism-based; method in brief: as §1
[6] = Cytotoxicity against human Hep3B cells at 0.001 mg/ml; assay type: cell-based; settings: hep 3b2
Method in brief: (§3)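 Antiproliferative assay in human hepatocellular carcinoma Hep3B and human epithelial carcinoma A431 cells. Compounds were tested across 0.001–1 mg/ml.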

A-431 [7] = assay: Cytotoxicity against human A431 cells at 1 mg/ml; assay type: cell-based; method in brief: as §3
Candida albicans [8] = assay: Antimicrobial activity against Candida albicans infected Swiss mouse assessed as reduction of kidney fungal load at 25 mg/kg, po administered once daily for 7 days measured after 9 days; assay type: functional; set-up: scale not given: the % may be the effect or the level left; method in brief: as §2
[9] = Cytotoxicity against human Hep3B cells at 0.001 mg/ml; settings: hep 3b2
A-431 [10] = assay: Cytotoxicity against human A431 cells at 0.001 mg/ml; assay type: cell-based; method in brief: as §3

Row | Structure (SMILES) | IC50 (Sporothrix schenckii) [µg/mL] | MIC (Sporothrix schenckii) [µg/mL] | Activity (A-431 [1]) | IC50 [2] [µg/mL] | MIC [2] [µg/mL] | IC50 (Candida parapsilosis) [µg/mL] | MIC (Candida parapsilosis) [µg/mL] | IC50 (Aspergillus fumigatus) [µg/mL] | MIC (Aspergillus fumigatus) [µg/mL] | IC50 (Cryptococcus neoformans) [µg/mL] | MIC (Cryptococcus neoformans) [µg/mL] | Activity [3] | Activity (Candida albicans [4]) [%] | IC50 (Candida albicans [5]) [µg/mL] | MIC (Candida albicans [5]) [µg/mL] | Activity [6] | Activity (A-431 [7]) | Activity (Candida albicans [8]) [%] | Activity [9] | Activity (A-431 [10])
1 | C[C@H](CCC(=O)OCc1cn(CC(O)(Cn2cncn2)c2ccc(F)cc2F)nn1)[C@H]1CC[C@H]2[C@@H]3CC[C@@H]4C[C@H](O)CC[C@]4(C)[C@H]3C[C@H](O)[C@]12C (some centres not stated) | 0.76 (≈ 1.07 µM) | 0.84 (≈ 1.18 µM) | Toxic | 46.5 (≈ 65.4 µM) | > 50 | 0.38 (≈ 0.535 µM) | 0.396 (≈ 0.557 µM) | 6.24 (≈ 8.78 µM) | > 50 | < 0.001 | 0.01 (≈ 0.0141 µM) | Non-toxic | 38.2 | < 0.001 | < 0.001 | Non-toxic | Toxic | – | – | –
2 | OC(Cn1cncn1)(Cn1ccnn1)c1ccc(F)cc1F (configuration not stated) | 5.77 (≈ 18.8 µM) | 10.6 (≈ 34.7 µM) | – | 6.45 (≈ 21.1 µM) | 12.2 (≈ 39.7 µM) | 6.83 (≈ 22.3 µM) | 12.8 (≈ 41.9 µM) | > 50 | > 50 | 0.03 (≈ 0.098 µM) | 0.78 (≈ 2.55 µM) | – | – | 0.72 (≈ 2.35 µM) | 1.48 (≈ 4.83 µM) | – | – | – | – | –
3 | C[Si](C)(C)c1cn(CC(O)(Cn2cncn2)c2ccc(F)cc2F)nn1 (configuration not stated) | 3.11 (≈ 8.22 µM) | 3.16 (≈ 8.35 µM) | – | 8.57 (≈ 22.6 µM) | 15.6 (≈ 41.1 µM) | 33.1 (≈ 87.5 µM) | 44.5 (≈ 118 µM) | 43.2 (≈ 114 µM) | 49.8 (≈ 132 µM) | 1.01 (≈ 2.67 µM) | 1.56 (≈ 4.12 µM) | – | – | 3.04 (≈ 8.03 µM) | 3.26 (≈ 8.61 µM) | – | – | – | – | –
4 | CCCCCCCCn1cc(CC(O)(Cn2cncn2)c2ccc(F)cc2F)nn1 (configuration not stated) | 0.008 (≈ 0.0191 µM) | 0.036 (≈ 0.086 µM) | – | 0.249 (≈ 0.595 µM) | 0.48 (≈ 1.15 µM) | 0.002 (≈ 0.00478 µM) | 0.01 (≈ 0.0239 µM) | 0.8 (≈ 1.91 µM) | 1.12 (≈ 2.68 µM) | < 0.006 | 0.002 (≈ 0.00478 µM) | Non-toxic | 97.4 | 0.001 (≈ 0.00239 µM) | 0.002 (≈ 0.00478 µM) | Non-toxic | Toxic | 41.2 | – | –
5 | OC(Cc1c[nH]nn1)(Cn1cncn1)c1ccc(F)cc1F (configuration not stated) | 4.43 (≈ 14.5 µM) | 12.4 (≈ 40.5 µM) | – | 47 (≈ 153 µM) | 49 (≈ 160 µM) | 16.8 (≈ 55 µM) | 29.1 (≈ 95 µM) | > 50 | > 50 | 0.69 (≈ 2.25 µM) | 3.12 (≈ 10.2 µM) | – | – | 2.74 (≈ 8.95 µM) | 3.16 (≈ 10.3 µM) | – | – | – | – | –
6 | C[C@H](CCC(=O)OCc1cn(CC(O)(Cn2cncn2)c2ccc(F)cc2F)nn1)[C@H]1CC[C@H]2[C@@H]3[C@H](O)C[C@@H]4C[C@H](O)CC[C@]4(C)[C@H]3C[C@H](O)[C@]12C (some centres not stated) | 11.3 (≈ 15.5 µM) | 12.6 (≈ 17.3 µM) | Toxic | 8.9 (≈ 12.2 µM) | 18.4 (≈ 25.3 µM) | 2.93 (≈ 4.03 µM) | 5.15 (≈ 7.09 µM) | 31.2 (≈ 43 µM) | > 50 | 0.03 (≈ 0.0413 µM) | 0.19 (≈ 0.261 µM) | – | – | 0.35 (≈ 0.482 µM) | 0.442 (≈ 0.608 µM) | Non-toxic | Toxic | – | Non-toxic | –
7 | CCCCCCc1cn(CC(O)(Cn2cncn2)c2ccc(F)cc2F)nn1 (configuration not stated) | 0.043 (≈ 0.11 µM) | 0.14 (≈ 0.359 µM) | Toxic | 2.46 (≈ 6.3 µM) | 6.72 (≈ 17.2 µM) | 0.12 (≈ 0.307 µM) | 0.39 (≈ 0.999 µM) | 5 (≈ 12.8 µM) | 6.9 (≈ 17.7 µM) | < 0.01 | 0.02 (≈ 0.0512 µM) | Non-toxic | 95 | 0.018 (≈ 0.0461 µM) | 0.032 (≈ 0.082 µM) | Non-toxic | Toxic | – | – | –
8 | C[C@@H]1[C@H](O)[C@@H](C)/C=C/C=C/C=C/C=C/C=C/C=C/C=C/[C@H](O[C@@H]2O[C@H](C)[C@@H](O)[C@H](N)[C@@H]2O)C[C@@H]2O[C@](O)(C[C@@H](O)C[C@@H](O)[C@H](O)CC[C@@H](O)C[C@@H](O)CC(=O)O[C@H]1C)C[C@H](O)[C@H]2C(=O)O [AMPHOTERICIN B] | – | 0.12 (≈ 0.13 µM) | Toxic | 0.02 (≈ 0.0216 µM) | 0.12 (≈ 0.13 µM) | – | 0.12 (≈ 0.13 µM) | – | 0.5 (≈ 0.541 µM) | – | 0.06 (≈ 0.0649 µM) | – | – | – | 0.12 (≈ 0.13 µM) | Non-toxic | Toxic | – | Non-toxic | –
9 | OC(Cn1cncn1)(Cn1cncn1)c1ccc(F)cc1F [FLUCONAZOLE] | – | 2 (≈ 6.53 µM) | – | 0.6 (≈ 1.96 µM) | 1 (≈ 3.27 µM) | – | 1 (≈ 3.27 µM) | – | 2 (≈ 6.53 µM) | 0.45 (≈ 1.47 µM) | 1 (≈ 3.27 µM) | – | – | – | 0.5 (≈ 1.63 µM) | Non-toxic | Toxic | – | Non-toxic | Toxic
10 | CC(=O)N1CCN(c2ccc(OCC3COC(Cn4ccnc4)(c4ccc(Cl)cc4Cl)O3)cc2)CC1 (configuration not stated) [KETOCONAZOLE] | 0.026 (≈ 0.0489 µM) | 0.031 (≈ 0.0583 µM) | Toxic | 2.12 (≈ 3.99 µM) | 4 (≈ 7.53 µM) | 0.024 (≈ 0.0452 µM) | 0.031 (≈ 0.0583 µM) | 0.008 (≈ 0.0151 µM) | 2 (≈ 3.76 µM) | 0.001 (≈ 0.00188 µM) | 0.001 (≈ 0.00188 µM) | – | – | 0.001 (≈ 0.00188 µM) | 0.002 (≈ 0.00376 µM) | Non-toxic | Toxic | – | Non-toxic | –
